Data published in ChEMBL document CHEMBL3232764, “Influence of the adamantyl moiety on the activity of biphenylacrylohydroxamic acid-based HDAC inhibitors” (Eur J Med Chem, 2014).
Calls of active or inactive are those of the source. The rule behind the calls is not given here.

Columns and labels:
[1] = Cell cycle arrest in human IGROV1 cells assessed as accumulation at G2/M phase at IC80 after 24 hrs by propidium iodide staining-based flow cytometry (reference value: 13.21%); format: functional; conditions: IGROV-1
Outline: (§1)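 Cell-cycle distribution in IGROV-1 cells read by flow cytometry of propidium iodide–stained cells.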

IGROV-1 [2] = assay: Cell cycle arrest in human IGROV1 cells assessed as accumulation at G1 phase at IC80 after 24 hrs by propidium iodide staining-based flow cytometry (reference value: 49.98%); format: functional; outline: as §1
IGROV-1 [3] = assay: Antiproliferative activity against human IGROV1 cells assessed as growth inhibition after 72 hrs; format: functional, cell-based; conditions: IGROV-1, 72 h
Outline: (§2)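 Log-phase cells seeded in duplicate in 6-well plates; drug added 24 h after seeding. Cells harvested 72 h after drug exposure and counted with a cell counter. IC50 = drug concentration giving 50% reduction in cell number versus untreated control.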

HCT-116 [4] = assay: Anticancer activity against human HCT116 cells xenografted in athymic nude Swiss mouse assessed as tumor growth inhibition at 50 mg/kg, po administered once-daily for 5 days a week for 5 weeks starting 3 days post tumor implantation; format: functional; conditions: read-out: TGI
Outline: (§3)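 Female athymic Swiss nude mice given 10⁷ exponentially growing HCT116 cells s.c. in the right flank; tumor lines maintained by serial s.c. fragment passage. Dosing began 3 days after implantation: 50 mg/kg orally, once daily 4–5 days/week for 5 weeks (24 doses total). Compound dissolved in DMSO, diluted in PBS with 5% Cremophor to 10% DMSO final.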

Histone deacetylase 11 = target: T1, Histone deacetylase 11 (Homo sapiens, UniProt Q96DB2); assay: Inhibition of human HDAC11 using fluorogenic tetrapeptide RHKKAc as substrate
T1 sequence (Q96DB2 whole entry): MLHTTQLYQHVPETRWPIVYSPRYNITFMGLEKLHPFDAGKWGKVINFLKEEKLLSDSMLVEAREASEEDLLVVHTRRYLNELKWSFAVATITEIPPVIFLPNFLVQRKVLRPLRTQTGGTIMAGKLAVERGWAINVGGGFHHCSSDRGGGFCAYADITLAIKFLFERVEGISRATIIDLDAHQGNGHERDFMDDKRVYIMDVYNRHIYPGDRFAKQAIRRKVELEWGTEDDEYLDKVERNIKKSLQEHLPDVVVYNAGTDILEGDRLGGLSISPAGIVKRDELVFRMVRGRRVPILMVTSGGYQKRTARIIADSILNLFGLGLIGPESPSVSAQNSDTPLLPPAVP

IGROV-1 [5] = assay: Induction of apoptosis in human IGROV1 cells at IC80 after 72 hrs by TUNEL and flow cytometry analysis (reference value: 4%); format: functional
IGROV-1 [6] = assay: Cell cycle arrest in human IGROV1 cells assessed as accumulation at S phase at IC80 after 24 hrs by propidium iodide staining-based flow cytometry (reference value: 36.81%); format: functional; outline: as §1
IGROV-1 [7] = assay: Induction of DNA damage in human IGROV1 cells assessed as p53 phosphorylation at Ser15 at 1 to 2 uM after 4 to 48 hrs by Western blot analysis; format: functional, cell-based
Outline: (§4)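 Cells treated with various concentrations of HDAC inhibitors, collected, lysed and analysed by Western blotting.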

HCT-116 [8] = assay: Antiproliferative activity against human HCT116 cells assessed as growth inhibition after 72 hrs; format: functional, cell-based; conditions: HCT-116, 72 h; outline: as §2
[9] = Antiproliferative activity against p53 defective cis-platinum-resistant human IGROV1/Pt1 cells assessed as growth inhibition after 72 hrs; format: functional, cell-based; conditions: IGROV-1/Pt1, 72 h; outline: as §2
[10] = target: T2, Protein deacetylase HDAC6 (Homo sapiens) (UniProt Q9UBN7); assay: Inhibition of HDAC6 in human IGROV1 cells assessed as increase in tubulin acetylation at IC80 after 4 to 24 hrs by Western blot analysis; format: cell-based; conditions: IGROV-1; outline: as §4
T2 sequence (whole entry): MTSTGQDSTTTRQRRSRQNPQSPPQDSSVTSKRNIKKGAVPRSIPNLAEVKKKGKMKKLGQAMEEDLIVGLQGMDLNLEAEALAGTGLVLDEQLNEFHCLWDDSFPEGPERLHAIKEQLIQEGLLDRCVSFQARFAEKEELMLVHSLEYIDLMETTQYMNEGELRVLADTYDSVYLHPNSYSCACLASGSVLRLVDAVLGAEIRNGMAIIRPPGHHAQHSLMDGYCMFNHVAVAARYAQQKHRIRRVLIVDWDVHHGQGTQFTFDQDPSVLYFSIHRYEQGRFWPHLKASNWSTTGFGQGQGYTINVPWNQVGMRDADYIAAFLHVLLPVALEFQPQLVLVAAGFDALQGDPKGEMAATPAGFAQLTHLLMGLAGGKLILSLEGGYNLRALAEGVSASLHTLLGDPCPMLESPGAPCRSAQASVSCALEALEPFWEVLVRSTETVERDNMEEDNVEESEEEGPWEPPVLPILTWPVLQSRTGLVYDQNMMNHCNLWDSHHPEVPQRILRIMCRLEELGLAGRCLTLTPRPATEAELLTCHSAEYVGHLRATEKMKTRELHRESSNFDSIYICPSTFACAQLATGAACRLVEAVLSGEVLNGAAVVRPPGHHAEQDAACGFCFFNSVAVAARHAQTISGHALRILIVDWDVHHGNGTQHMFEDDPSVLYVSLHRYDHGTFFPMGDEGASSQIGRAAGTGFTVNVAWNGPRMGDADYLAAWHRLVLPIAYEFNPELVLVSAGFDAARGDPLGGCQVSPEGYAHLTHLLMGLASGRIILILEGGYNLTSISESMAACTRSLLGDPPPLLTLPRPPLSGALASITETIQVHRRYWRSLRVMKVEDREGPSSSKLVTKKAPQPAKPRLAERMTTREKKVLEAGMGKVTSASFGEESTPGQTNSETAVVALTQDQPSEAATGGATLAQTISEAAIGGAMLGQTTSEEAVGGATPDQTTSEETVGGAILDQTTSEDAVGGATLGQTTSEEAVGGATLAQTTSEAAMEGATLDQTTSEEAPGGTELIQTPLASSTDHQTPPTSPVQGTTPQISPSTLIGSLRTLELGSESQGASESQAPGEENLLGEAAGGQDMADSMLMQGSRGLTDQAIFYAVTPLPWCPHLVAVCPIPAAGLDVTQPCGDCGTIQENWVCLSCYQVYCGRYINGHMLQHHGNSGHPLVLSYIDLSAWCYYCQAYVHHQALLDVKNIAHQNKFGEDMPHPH

Mus musculus = assay: Toxicity in athymic nude Swiss mouse xenografted with human HCT116 cells at 50 mg/kg, po administered once-daily for 5 days a week for 5 weeks starting 3 days post tumor implantation; format: organism-based, HCT-116; design: dose 50 mg/kg, route oral; conditions: in vivo; outline: as §3
cells = format: functional, cell-based; conditions: Homo sapiens, NCI-H460, 72 h
Histone deacetylase 2 = Histone deacetylase 2 (Homo sapiens, UniProt Q92769); format: cell-based, HeLa
Sequence of Histone deacetylase 2 (Q92769 whole entry): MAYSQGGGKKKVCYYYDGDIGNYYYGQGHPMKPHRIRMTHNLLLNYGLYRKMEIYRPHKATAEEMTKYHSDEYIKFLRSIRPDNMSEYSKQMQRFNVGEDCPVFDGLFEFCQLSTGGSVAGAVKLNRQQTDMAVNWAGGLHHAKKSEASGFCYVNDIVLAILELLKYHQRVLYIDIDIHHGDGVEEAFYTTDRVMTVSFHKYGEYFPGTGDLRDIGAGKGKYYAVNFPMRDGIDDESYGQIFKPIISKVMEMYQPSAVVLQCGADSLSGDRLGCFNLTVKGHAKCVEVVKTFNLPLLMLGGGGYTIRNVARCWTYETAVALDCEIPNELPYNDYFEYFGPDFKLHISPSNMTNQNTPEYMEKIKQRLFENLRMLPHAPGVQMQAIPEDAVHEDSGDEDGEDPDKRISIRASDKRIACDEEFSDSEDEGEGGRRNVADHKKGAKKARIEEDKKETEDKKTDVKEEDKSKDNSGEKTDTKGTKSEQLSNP

| Structure (SMILES) | IC50 (Histone deacetylase 11) [nM] | IC50 (HCT-116 [8]) [nM] | Activity [10] | IC50 (cells) [nM] | IC50 (Histone deacetylase 2) [nM] | Activity [1] [%] | Activity (IGROV-1 [2]) [%] | IC50 (IGROV-1 [3]) [nM] | inhibition in vivo at 50 mg/kg (HCT-116 [4]) [%] | Activity (IGROV-1 [5]) [%] | Activity (IGROV-1 [6]) [%] | Activity (IGROV-1 [7]) | IC50 [9] [nM] | Activity (Mus musculus) |
| --- | --- | --- | --- | --- | --- | --- | --- | --- | --- | --- | --- | --- | --- | --- |
| O=C(/C=C/c1ccc(-c2cc3c(c(C45CC6CC(CC(C6)C4)C5)c2)OCCO3)cc1)NO |  | 2550 |  | 1000 |  |  |  | 1200 |  |  |  |  | 800 |  |
| O=C(/C=C/c1ccc(-c2cccc(C34CC5CC(CC(C5)C3)C4)c2)cc1)NO |  | 10300 |  | > 10000 | > 10000 |  |  | 1230 |  |  |  |  | 5700 |  |

The next lines start with results.

| IC50 (Histone deacetylase 11) [nM] | IC50 (HCT-116 [8]) [nM] | Activity [10] | IC50 (cells) [nM] | IC50 (Histone deacetylase 2) [nM] | Structure (SMILES) | Activity [1] [%] | Activity (IGROV-1 [2]) [%] | IC50 (IGROV-1 [3]) [nM] | inhibition in vivo at 50 mg/kg (HCT-116 [4]) [%] | Activity (IGROV-1 [5]) [%] | Activity (IGROV-1 [6]) [%] | Activity (IGROV-1 [7]) | IC50 [9] [nM] | Activity (Mus musculus) |
| --- | --- | --- | --- | --- | --- | --- | --- | --- | --- | --- | --- | --- | --- | --- |
| 77000 | 1300 | inactive | 1420 | 2300 | COc1ccc(-c2ccc(/C=C/C(=O)NO)cc2)cc1C12CC3CC(CC(C3)C1)C2 | 3.39 | 78.46 | 960 | 60 | 42 | 18.14 | Active | 1800 | Non-toxic |
|  | 5400 |  | 5400 |  | O=C(/C=C/c1ccc(-c2ccc(O)c(C34CC5CC(CC(C5)C3)C4)c2)c(Cl)c1)NO |  |  | 1340 |  |  |  |  | 1600 |  |
|  | 700 |  | 1000 |  | O=C(NO)c1ccc2cc(-c3ccc(O)c(C45CC6CC(CC(C6)C4)C5)c3)ccc2c1 |  |  | 650 |  |  |  |  | 1100 |  |
